Data: ChEMBL document CHEMBL1153877, “Lowering of 5-nitroimidazole's mutagenicity: towards optimal antiparasitic pharmacophore” (Eur J Med Chem, 2009)

Tests used:
Salmonella typhimurium [1] = assay: Induction of mutagenicity in Salmonella Typhimurium YG1042 assessed as number of revertant per nmol after 48 hrs relative to metranidazole; assay type: toxicity, organism-based; details: salmonella enterica subsp. enterica serovar typhimurium
Salmonella typhimurium [2] = assay: Induction of mutagenicity in Salmonella Typhimurium TA100 assessed as number of revertant per nmol after 48 hrs relative to metranidazole; assay type: toxicity, organism-based; details: salmonella enterica subsp. enterica serovar typhimurium
Salmonella typhimurium [3] = assay: Induction of mutagenicity in Salmonella Typhimurium TA100 assessed as number of revertant per ug after 48 hrs; assay type: toxicity, organism-based; details: salmonella enterica subsp. enterica serovar typhimurium
Outline: (§1)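 TA100 grown overnight in Nutrient Broth No. 2 with ampicillin. Bacteria preincubated 60 min at 37 °C with shaking with compound in DMSO and 0.1 mL PBS (0.15 M, pH 7.4). Top agar containing histidine/biotin added, then plated on Vogel-Bonner agar. Revertants counted after 48 h. Four consecutive doses in triplicate plates; solvent control in quadruplicate. Mutagenic power given as revertants per amount of compound.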

Salmonella typhimurium [4] = assay: Induction of mutagenicity in Salmonella Typhimurium TA100 assessed as number of revertant per nmol after 48 hrs; assay type: toxicity, organism-based; details: salmonella enterica subsp. enterica serovar typhimurium; outline: as §1
Salmonella typhimurium [5] = assay: Induction of mutagenicity in Salmonella Typhimurium YG1042 assessed as number of revertant per ug after 48 hrs; assay type: toxicity, organism-based; details: salmonella enterica subsp. enterica serovar typhimurium
Outline: (§2)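 YG1042, a TA100 derivative, grown overnight in Nutrient Broth No. 2 with ampicillin and kanamycin. Bacteria preincubated 60 min at 37 °C with shaking with compound in DMSO and 0.1 mL PBS (0.15 M, pH 7.4). Top agar containing histidine/biotin added, then plated on Vogel-Bonner agar. Revertants counted after 48 h. Four doses in triplicate plates; solvent control in quadruplicate. Mutagenic power given as revertants per amount of compound.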

Salmonella typhimurium [6] = assay: Induction of mutagenicity in Salmonella Typhimurium YG1042 assessed as number of revertant per nmol after 48 hrs; assay type: toxicity, organism-based; details: salmonella enterica subsp. enterica serovar typhimurium; outline: as §2
[7] = Specificity index, ratio of IC50 for human THP1 cells to IC50 for Trichomonas vaginalis TVR87; parameters: species or system THP-1
Outline: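 Specificity index = IC50 against THP1 cells (72 h, propidium iodide flow cytometry) divided by IC50 against T. vaginalis (48 h, trypan blue).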

THP-1 = assay: Cytotoxicity against human THP1 cells after 72 hrs by propidium iodide-based flow cytometry; assay type: cell-based; details: THP-1, 72 h
Outline: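 THP1 monocytes kept in RPMI with 10% foetal calf serum, 25 mM HEPES, 25 mM NaHCO₃ and 1% L-glutamine/penicillin-streptomycin at 37 °C, 6% CO₂. Cells at 10⁵ cells/mL exposed for 72 h to various concentrations from DMSO stocks. Drug-free and 0.5% DMSO final controls run alongside. Living cells counted by propidium iodide flow cytometry.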

Salmonella typhimurium [8] = assay: Ratio of number of revertant per nmol of drug for Salmonella Typhimurium YG1042 to number of revertant per nmol of drug for Salmonella Typhimurium TA100; assay type: toxicity, organism-based; details: salmonella enterica subsp. enterica serovar typhimurium
Trichomonas vaginalis = assay: Antitrichomonas activity against Trichomonas vaginalis TVR87 after 48 hrs by trypan blue staining; assay type: functional, organism-based; details: TVR87, 48 h
Outline: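 T. vaginalis TVR87 trophozoites grown in TM 161 medium with 10% heat-inactivated horse serum, used one day after subculture in log phase. Assay at 5 × 10³ trophozoites/mL, triplicate cultures, incubated anaerobically at 37 °C for 48 h with a range of compound concentrations from DMSO stocks. DMSO 0.1% final served as negative control. Viable cells counted by trypan blue.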

| SMILES | Activity (Salmonella typhimurium [1]) | Activity (Salmonella typhimurium [2]) | Activity (Salmonella typhimurium [3]) | Activity (Salmonella typhimurium [4]) | Activity (Salmonella typhimurium [5]) | Activity (Salmonella typhimurium [6]) | Ratio IC50 [7] | IC50 (THP-1) [µM] | Ratio (Salmonella typhimurium [8]) | IC50 (Trichomonas vaginalis) [µM] |
| --- | --- | --- | --- | --- | --- | --- | --- | --- | --- | --- |
| Cc1nc(CS(=O)(=O)c2ccc(Cl)cc2)c([N+](=O)[O-])n1CC(C)O (configuration not stated) | 0.02 | 0.1 | 2.18 | 0.81 | 3.72 | 1.39 | >912 | > 668 | 1.7 | 0.732 |
| Cc1nc(CS(=O)(=O)c2ccc(Cl)cc2)c([N+](=O)[O-])n1C | 0.1 | 0.28 | 7.15 | 2.36 | 25.21 | 8.31 | 74 | 68 | 3.5 | 0.918 |
| Cc1ccc(S(=O)(=O)Cc2nc(C)n(CC(C)O)c2[N+](=O)[O-])cc1 (configuration not stated) | 0.03 | 0.09 | 2.07 | 0.73 | 6.76 | 2.39 | >5701 | > 707 | 3.3 | 0.124 |
| Cn1cnc(CS(=O)(=O)c2ccc(Cl)cc2)c1[N+](=O)[O-] | 0.63 | 5.27 | 139.44 | 44.03 | 167.38 | 52.85 | 1101 | 174 | 1.2 | 0.158 |
| Cn1cnc(CS(=O)(=O)c2ccc(F)cc2)c1[N+](=O)[O-] | 0.56 | 1.26 | 35.17 | 10.53 | 157.34 | 47.09 | >2500 | > 835 | 4.5 | 0.334 |
| Cc1ccc(S(=O)(=O)Cc2nc(C)n(C)c2[N+](=O)[O-])cc1 | 0.2 | 0.56 | 15.03 | 4.65 | 54.97 | 17 | 684 | 242 | 3.7 | 0.355 |
| Cc1nc(CS(=O)(=O)c2ccccc2)c([N+](=O)[O-])n1CC(C)O (configuration not stated) | 0.04 | 0.1 | 2.58 | 0.88 | 10.76 | 3.65 | 679 | 418 | 4.2 | 0.615 |
| Cn1cncc1[N+](=O)[O-] | 2.34 | 1.85 | 121.79 | 15.48 | 1551.06 | 197.14 | >3125 | > 1970 | 12.7 | 0.629 |
| Cn1cnc(CS(=O)(=O)c2ccc(Br)cc2)c1[N+](=O)[O-] | 0.7 | 1.78 | 41.41 | 14.92 | 164.42 | 59.22 | >1761 | > 694 | 4 | 0.394 |
| Cc1ncc([N+](=O)[O-])n1CCO [METRONIDAZOLE] | – | – | – | – | – | – | – | > 1460 | – | 2.75 |
| Cc1nc(CS(=O)(=O)c2ccccc2)c([N+](=O)[O-])n1CCO | 0.03 | 0.07 | 1.72 | 0.56 | 8.36 | 2.72 | >500 | > 768 | 4.9 | 1.54 |
| Cc1ncc([N+](=O)[O-])n1C [DIMETRIDAZOLE] | 2.64 | 2.6 | 153.8 | 21.71 | 1578.04 | 222.71 | >2501 | > 1770 | 10.3 | 0.708 |
